According to ChEMBL document CHEMBL4219079, “Design, synthesis, and evaluation of the antiproliferative activity of hydantoin-derived antiandrogen-genistein conjugates” (Bioorg Med Chem, 2018):
Activity calls are given as the source filed them. The rule behind the calls is not given here.

Columns and labels:
LNCaP [1] = assay: Antiproliferative activity against human LNCAP cells after 72 hrs by MTS assay; type: functional, cell-based
Procedure, shortened: (§1)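 Seeded at 4,500 cells per well and exposed to compound in triplicate for 72 h. LNCaP were cultured in phenol-red-free RPMI-1640 and DU145 in EMEM, each with 10% FBS and penicillin/streptomycin, at 37 °C under 5% CO2. Viability was read by MTS. IC50 came from dose-response curve fitting. For combination lines, genistein was given together with enzalutamide.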

DU-145 [2] = assay: Antiproliferative activity against human DU145 cells after 72 hrs by MTS assay; type: functional, cell-based; procedure, shortened: as §1
LNCaP [3] = assay: Cell cycle arrest in human LNCAP cells assessed as accumulation at S phase at 25 uM after 24 hrs by propidium iodide staining based flow cytometry (reference value: 37.5%); type: functional
LNCaP [4] = assay: Antiproliferative activity against human LNCAP cells after 72 hrs in presence of enzalutamide by MTS assay; type: functional, cell-based; procedure, shortened: as §1
DU-145 [5] = assay: Antiproliferative activity against human DU145 cells after 72 hrs in presence of enzalutamide by MTS assay; type: functional, cell-based; procedure, shortened: as §1
LNCaP [6] = assay: Cell cycle arrest in human LNCAP cells assessed as accumulation at greater G2 phase at 25 uM after 24 hrs by propidium iodide staining based flow cytometry (reference value: -0.37%); type: functional
LNCaP [7] = assay: Antiproliferative activity against human LNCAP cells; type: functional, cell-based
CWR22R [8] = assay: Antiproliferative activity against human 22Rv1 cells harboring truncated AR at 50 uM after 72 hrs by MTS assay relative to control; type: functional
Procedure, shortened: (§2)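 PC3, C4-2 and 22Rv1 prostate cancer cells treated in serum-fed medium with a range of doses, up to 50 μM. Growth read at 72 h post-treatment by MTS assay as percent of control. Data are averages of two independent experiments, each done in duplicate.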

LNCaP [9] = assay: Antiproliferative activity against human LNCAP cells assessed as cell survival at 100 uM after 72 hrs in presence of enzalutamide by MTS assay relative to control; type: functional; conditions: read-out: Survival
Procedure, shortened: (§3)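 LNCaP (phenol-red free RPMI-1640) or DU145 (EMEM), each with 10% FBS and penicillin/streptomycin, at 37 °C in 5% CO2. Cells seeded at 4,500 per well and exposed to compound in triplicate for 72 h. Viability read by MTS. Curves are the average of triplicate experiments, with IC50 taken from curve fitting.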

LNCaP [10] = assay: Cell cycle arrest in human LNCAP cells assessed as accumulation at less G1 phase at 25 uM after 24 hrs by propidium iodide staining based flow cytometry (reference value: 1.5%); type: functional
LNCaP [11] = assay: Cell cycle arrest in human LNCAP cells assessed as accumulation at G2 phase at 25 uM after 24 hrs by propidium iodide staining based flow cytometry (reference value: 9.83%); type: functional
LNCaP C4-2 [12] = assay: Antiproliferative activity against human AR positive C4-2 cells at 50 uM after 72 hrs by MTS assay relative to control; type: functional; procedure, shortened: as §2
Homo sapiens = species: Homo sapiens; assay: Inhibition of HDAC6/HSP90 in human LNCAP cells assessed as downregulation of AR protein level at 2.5 uM after 24 hrs by Western blot method; type: cell-based
Procedure, shortened: (§4)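 LNCaP seeded at 10^6 cells/dish 24 h before a 24 h compound treatment, with DMSO as control. Lysates were made in CelLyticM with protease inhibitors and quantified by Bradford. Equal protein was run on SDS-PAGE at 100 V for 2 h, transferred to nitrocellulose, and probed for AR, with actin as loading control.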

LNCaP [13] = assay: Cell cycle arrest in human LNCAP cells assessed as accumulation at G1 phase at 25 uM after 24 hrs by propidium iodide staining based flow cytometry (reference value: 52.4%); type: functional
PC-3 [14] = assay: Antiproliferative activity against human AR negative PC3 cells at 50 uM after 72 hrs by MTS assay relative to control; type: functional; procedure, shortened: as §2
CWR22R [15] = assay: Antiproliferative activity against human 22Rv1 cells harboring truncated AR up to 25 uM after 72 hrs by MTS assay; type: functional, cell-based; procedure, shortened: as §2
LNCaP [16] = assay: Cell cycle arrest in human LNCAP cells assessed as accumulation at S phase at 40 uM after 24 hrs by propidium iodide staining based flow cytometry (reference value: 37.5%); type: functional
LNCaP [17] = assay: Cell cycle arrest in human LNCAP cells assessed as accumulation at G2 phase at 40 uM after 24 hrs by propidium iodide staining based flow cytometry (reference value: 9.83%); type: functional
LNCaP [18] = assay: Cell cycle arrest in human LNCAP cells assessed as accumulation at less G1 phase at 40 uM after 24 hrs by propidium iodide staining based flow cytometry (reference value: 1.5%); type: functional
LNCaP [19] = assay: Cell cycle arrest in human LNCAP cells assessed as accumulation at G1 phase at 40 uM after 24 hrs by propidium iodide staining based flow cytometry (reference value: 52.4%); type: functional
LNCaP [20] = assay: Cell cycle arrest in human LNCAP cells assessed as accumulation at greater G2 phase at 40 uM after 24 hrs by propidium iodide staining based flow cytometry (reference value: -0.37%); type: functional
LNCaP [21] = assay: Cell cycle arrest in human LNCAP cells assessed as accumulation at G1 phase at 5 uM after 24 hrs by propidium iodide staining based flow cytometry (reference value: 52.4%); type: functional
LNCaP [22] = assay: Cell cycle arrest in human LNCAP cells assessed as accumulation at greater G2 phase at 2.5 uM after 24 hrs by propidium iodide staining based flow cytometry (reference value: -0.37%); type: functional
LNCaP [23] = assay: Cell cycle arrest in human LNCAP cells assessed as accumulation at less G1 phase at 2.5 uM after 24 hrs by propidium iodide staining based flow cytometry (reference value: 1.5%); type: functional
LNCaP [24] = assay: Cell cycle arrest in human LNCAP cells assessed as accumulation at less G1 phase at 5 uM after 24 hrs by propidium iodide staining based flow cytometry (reference value: 1.5%); type: functional
LNCaP [25] = assay: Cell cycle arrest in human LNCAP cells assessed as accumulation at G2 phase at 2.5 uM after 24 hrs by propidium iodide staining based flow cytometry (reference value: 9.83%); type: functional
LNCaP [26] = assay: Downregulation of AR protein level in human LNCAP cells at 1.25 to 2.5 uM after 24 hrs in presence of proteasome inhibitor bortezomib by Western blot method; type: functional, cell-based
Procedure, shortened: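 LNCaP seeded at 10^6 cells/dish and pretreated with bortezomib at 20 nM or 40 nM for 2 h. Cells were then exposed to compound for 24 h. AR protein was assessed by immunoblot after Bradford-normalized SDS-PAGE (100 V, 2 h) and nitrocellulose transfer, with actin as loading control.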

LNCaP [27] = assay: Cell cycle arrest in human LNCAP cells assessed as accumulation at S phase at 2.5 uM after 24 hrs by propidium iodide staining based flow cytometry (reference value: 37.5%); type: functional
DU-145 [28] = assay: Antiproliferative activity against human DU145 cells assessed as cell survival up to 100 uM after 72 hrs by MTS assay relative to control; type: functional; procedure, shortened: as §3
LNCaP [29] = assay: Cell cycle arrest in human LNCAP cells assessed as accumulation at G1 phase at 2.5 uM after 24 hrs by propidium iodide staining based flow cytometry (reference value: 52.4%); type: functional
LNCaP [30] = assay: Cell cycle arrest in human LNCAP cells assessed as accumulation at S phase at 5 uM after 24 hrs by propidium iodide staining based flow cytometry (reference value: 37.5%); type: functional
LNCaP [31] = assay: Cell cycle arrest in human LNCAP cells assessed as accumulation at greater G2 phase at 5 uM after 24 hrs by propidium iodide staining based flow cytometry (reference value: -0.37%); type: functional
LNCaP C4-2 [32] = assay: Antiproliferative activity against human AR positive C4-2 cells at 1.25 uM after 72 hrs by MTS assay relative to control; type: functional; procedure, shortened: as §2
PC-3 [33] = assay: Antiproliferative activity against human AR negative PC3 cells at 2.5 uM after 72 hrs by MTS assay relative to control; type: functional; procedure, shortened: as §2
LNCaP [34] = assay: Downregulation of AR protein level in human LNCAP cells after 24 hrs by Western blot method; type: functional, cell-based; procedure, shortened: as §4
LNCaP [35] = assay: Antiproliferative activity against human LNCAP cells assessed as cell survival up to 100 uM after 72 hrs by MTS assay relative to control; type: functional; procedure, shortened: as §3
CWR22R [36] = assay: Antiproliferative activity against human 22Rv1 cells harboring truncated AR at 1.25 uM after 72 hrs by MTS assay relative to control; type: functional; procedure, shortened: as §2
LNCaP [37] = assay: Cell cycle arrest in human LNCAP cells assessed as accumulation at G2 phase at 5 uM after 24 hrs by propidium iodide staining based flow cytometry (reference value: 9.83%); type: functional

Structure (SMILES): CC1(C)C(=O)N(c2ccc(C#N)c(C(F)(F)F)c2)C(=O)N1CCCCc1cn(CCOc2cc(O)c3c(=O)c(-c4ccc(O)cc4)coc3c2)nn1
- Activity (LNCaP [1]): inactive
- Activity (DU-145 [2]): inactive

Structure (SMILES): O=c1c(-c2ccc(O)cc2)coc2cc(O)cc(O)c12 [GENISTEIN]
- Activity (LNCaP [3]): 52.5%
- IC50 (LNCaP [1]): 24 µM
- IC50 (LNCaP [4]): 31.7 µM
- Activity (DU-145 [5]): Dose-dependent effect
- Activity (LNCaP [6]): 0.21%
- IC50 (LNCaP [7]): 10 to 40 µM
- Activity (CWR22R [8]): 40%
- viability at 100 µM (LNCaP [9]): 40%
- Activity (LNCaP [10]): -0.34%
- Activity (LNCaP [11]): 9.34%
- Activity (LNCaP C4-2 [12]): 40%
- inhibition (Homo sapiens): Active
- Activity (LNCaP [13]): 37.1%
- Activity (PC-3 [14]): 40%

Structure (SMILES): CC1(C)C(=O)N(c2ccc(C#N)c(C(F)(F)F)c2)C(=S)N1c1ccc(-c2cn(CCOCCOCCOCCOCCOCCOCCOCCOc3cc(O)c4c(=O)c(-c5ccc(O)cc5)coc4c3)nn2)cc1
- Activity (LNCaP [1]): inactive
- Activity (DU-145 [2]): inactive

Structure (SMILES): CNC(=O)c1ccc(N2C(=S)N(c3ccc(C#N)c(C(F)(F)F)c3)C(=O)C2(C)C)cc1F
- Activity (CWR22R [15]): Active

Structure (SMILES): CC1(C)C(=O)N(c2ccc(C#N)c(C(F)(F)F)c2)C(=S)N1Cc1ccc(-c2cn(CCOc3cc(O)c4c(=O)c(-c5ccc(O)cc5)coc4c3)nn2)cc1
- Activity (LNCaP [1]): inactive
- Activity (DU-145 [2]): inactive

Structure (SMILES): CC1(C)C(=O)N(c2ccc(C#N)c(C(F)(F)F)c2)C(=S)N1c1ccc(-c2cn(CCOc3cc(O)c4c(=O)c(-c5ccc(O)cc5)coc4c3)nn2)cc1
- Activity (LNCaP [1]): inactive
- Activity (DU-145 [2]): inactive

Structure (SMILES): C#CCCCCN1C(=O)N(c2ccc(C#N)c(C(F)(F)F)c2)C(=O)C1(C)C
- Activity (LNCaP [16]): 54.2%
- Activity (LNCaP [17]): 13.4%
- Activity (LNCaP [18]): -0.44%
- Activity (LNCaP [19]): 33.1%
- Activity (LNCaP [20]): -0.21%

Structure (SMILES): CC1(C)C(=O)N(c2ccc(C#N)c(C(F)(F)F)c2)C(=S)N1Cc1ccc(-c2cn(CCOCCOCCOCCOCCOCCOCCOCCOc3cc(O)c4c(=O)c(-c5ccc(O)cc5)coc4c3)nn2)cc1
- Activity (LNCaP [1]): inactive
- Activity (DU-145 [2]): inactive

Structure (SMILES): CC1(C)C(=O)N(c2ccc(C#N)c(C(F)(F)F)c2)C(=O)N1CCCCc1cn(CCOCCOCCOCCOCCOCCOCCOCCOc2cc(O)c3c(=O)c(-c4ccc(O)cc4)coc3c2)nn1
- IC50 (LNCaP [1]): 1.4 µM
- Activity (LNCaP [21]): 39.2%
- Activity (LNCaP [22]): 0.55%
- Activity (LNCaP [23]): -0.094%
- Activity (LNCaP [24]): -0.92%
- Activity (LNCaP [25]): 10.6%
- Activity (LNCaP [26]): Active
- Activity (LNCaP [27]): 54.7%
- Survival (DU-145 [28]): <40%
- Activity (LNCaP [29]): 34%
- Activity (LNCaP [30]): 50.8%
- Activity (LNCaP [31]): -0.63%
- IC50 (DU-145 [2]; DU-145, 72 h): 3.4 µM
- Activity (LNCaP C4-2 [32]): 50%
- Activity (PC-3 [33]): 5 - 10%
- Activity (LNCaP [34]): Dose-dependent effect
- Survival (LNCaP [35]): <40%
- Activity (CWR22R [36]): 15 - 20%
- Activity (LNCaP [37]): 11.3%
